Results from ChEMBL document CHEMBL1777755, “A new iridoid and effect on the rat aortic vascular smooth muscle cell proliferation of isolated compounds from Buddleja officinalis” (Bioorg Med Chem Lett, 2011).
The source made the active and inactive calls. The calls are words filed in the database; no cut-off is given here.

Assays:
[1] = system: VSMC; assay: (§1) Antiproliferative activity against PDGF-BB-induced rat VSMC proliferation at 10 uM after 24 hrs by WST1 (CCK-8) assay; type: functional
Procedure, shortened: (§2)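 Rat aortic VSMCs were seeded at 4 × 10^4 cells/well and grown 48 h in DMEM with 10% FBS. They were then held 24 h in serum-free medium with compounds (0–50 µM), then stimulated 24 h. The methods footnote gives the stimulus as 5% FBS; the figure legends give 25 ng/mL PDGF-BB. WST-1 was added at 22 h for 2 h, and OD read at 450 nm. AG1295 (1 µM) served as positive control; mean ± SD, n = 4.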

[2] = system: VSMC; assay: (§3) Antiproliferative activity against PDGF-BB-induced rat VSMC proliferation at 50 uM after 24 hrs by WST1 (CCK-8) assay; type: functional; procedure, shortened: as §2
[3] = Cytotoxicity against PDGF-BB-induced rat VSMC at 50 uM
[4] = system: VSMC; assay: Antiproliferative activity against PDGF-BB-induced rat VSMC proliferation after 24 hrs by WST1 (CCK-8) assay; type: functional; procedure, shortened: as §2
[5] = Antiproliferative activity against PDGF-BB-induced rat VSMC proliferation at 30 uM after 24 hrs by WST1 (CCK-8) assay; type: functional; procedure, shortened: as §2
[6] = as §1; type: functional; procedure, shortened: as §2
[7] = as §3; type: functional; procedure, shortened: as §2

Row | SMILES | Activity [1] | Activity [2] | Activity [3] | Activity [4] | other results
1 | COc1cc(C(=O)O[C@@H]2C[C@](C)(O)[C@H]3[C@H](O[C@@H]4O[C@H](CO)[C@@H](O)[C@H](O)[C@H]4O)OC=C[C@H]32)ccc1O | inactive | Active | Non-toxic | Dose-dependent effect | –
2 | C[C@@H]1O[C@@H](OC[C@H]2O[C@@H](OCCc3ccc(O)c(O)c3)[C@H](O)[C@@H](O[C@@H]3O[C@@H](C)[C@H](O)[C@@H](O)[C@H]3O)[C@@H]2OC(=O)/C=C/c2ccc(O)c(O)c2)[C@H](O)[C@H](O)[C@H]1O | – | inactive | – | – | –
3 | C[C@@H]1O[C@@H](O[C@@H]2[C@@H](O)[C@H](OCCc3ccc(O)c(O)c3)O[C@H](CO)[C@H]2O)[C@H](O)[C@H](O)[C@H]1O | – | inactive | – | – | –
4 | C[C@@H]1O[C@@H](O[C@@H]2[C@@H](O)[C@H](OCCc3ccc(O)c(O)c3)O[C@H](CO)[C@H]2OC(=O)/C=C/c2ccc(O)c(O)c2)[C@H](O)[C@H](O)[C@H]1O | – | inactive | – | – | –
5 | C[C@H]1O[C@H](O[C@@H]2[C@@H](O)[C@H](OCCc3ccc(O)c(O)c3)O[C@H](CO[C@H]3O[C@@H](CO)[C@H](O)[C@@H](O)[C@@H]3O)[C@H]2OC(=O)/C=C/c2ccc(O)c(O)c2)[C@@H](O)[C@@H](O)[C@@H]1O | – | inactive | – | – | –
6 | OC[C@H]1O[C@@H](OCCc2ccc(O)cc2)[C@H](O)[C@@H](O)[C@@H]1O | – | inactive | – | – | –
7 | OC[C@H]1O[C@@H](OCCc2ccccc2)[C@H](O)[C@@H](O)[C@@H]1O | – | inactive | – | – | –
8 | COc1ccc(-c2cc(=O)c3c(O)cc(O[C@@H]4O[C@H](CO[C@@H]5O[C@@H](C)[C@H](O)[C@@H](O)[C@H]5O)[C@@H](O)[C@H](O)[C@H]4O)cc3o2)cc1 [ACACIIN] | inactive | Active | Non-toxic | Dose-dependent effect | inhibition at 30 µM [5]: 21.2%
9 | O=c1cc(-c2ccc(O)cc2)oc2cc(O)cc(O)c12 [APIGENIN] | inactive | – | Toxic | – | –
10 | C=C[C@](C)(O)CC/C=C(\C)CO[C@@H]1O[C@H](CO)[C@@H](O)[C@H](O)[C@H]1O [BETULALBUSIDES A] | inactive | Active | Non-toxic | Dose-dependent effect | –
11 | CO[C@@H]1C=C2[C@@H]3CC(C)(C)CC[C@]3(CO)[C@@H](O)C[C@@]2(C)[C@]2(C)CC[C@H]3[C@](C)(CO)[C@@H](O[C@@H]4O[C@H](C)[C@H](O)[C@H](O[C@@H]5O[C@H](CO)[C@@H](O[C@@H]6O[C@@H](C)[C@H](O)[C@@H](O)[C@H]6O)[C@H](O)[C@H]5O)[C@H]4O[C@@H]4O[C@H](CO)[C@@H](O)[C@H](O)[C@H]4O)CC[C@]3(C)[C@@H]12 [BUDDLEJASAPONIN IA] | – | – | Toxic | – | –
12 | C[C@H]1O[C@@H](O[C@H]2CC[C@@]3(C)[C@@H](CC[C@]4(C)[C@@H]3C=C[C@]35OC[C@@]6(CCC(C)(C)C[C@H]63)[C@@H](O)C[C@]54C)[C@]2(C)CO)[C@H](O)[C@@H](O[C@@H]2O[C@H](CO)[C@@H](O)[C@H](O)[C@H]2O)[C@H]1O[C@@H]1OC[C@@H](O)[C@H](O)[C@H]1O [BUDDLEJASAPONIN III] | – | – | Toxic | – | –
13 | CO[C@@H]1C=C2[C@@H]3CC(C)(C)CC[C@]3(OC)[C@@H](O)C[C@@]2(C)[C@]2(C)CC[C@H]3[C@](C)(CO)[C@@H](O[C@@H]4O[C@H](C)[C@H](O)[C@H](O[C@@H]5O[C@H](CO)[C@@H](O)[C@H](O)[C@H]5O)[C@H]4O[C@@H]4O[C@H](CO)[C@@H](O)[C@H](O)[C@H]4O)CC[C@]3(C)[C@@H]12 [BUDDLEJASAPONIN IVA] | – | – | Toxic | – | –
14 | C[C@H]1O[C@@H](O[C@H]2CC[C@@]3(C)[C@@H](CC[C@]4(C)[C@@H]3C=C[C@]35OC[C@@]6(CCC(C)(C)C[C@H]63)[C@@H](O)C[C@]54C)[C@]2(C)CO)[C@H](O[C@@H]2O[C@H](CO)[C@@H](O)[C@H](O)[C@H]2O)[C@@H](O[C@@H]2O[C@H](CO)[C@@H](O)[C@H](O)[C@H]2O)[C@H]1O [BUDDLEJASAPONIN IV] | – | – | Toxic | – | –
15 | C[C@@H]1O[C@@H](O[C@H]2[C@H](O)[C@@H](O)[C@H](O[C@H]3[C@@H](O)[C@@H](C)O[C@@H](O[C@H]4CC[C@@]5(C)[C@@H](CC[C@]6(C)[C@@H]5C=C[C@]57OC[C@@]8(CCC(C)(C)C[C@H]85)[C@@H](O)C[C@]76C)[C@]4(C)CO)[C@@H]3O[C@@H]3O[C@H](CO)[C@@H](O)[C@H](O)[C@H]3O)O[C@@H]2CO)[C@H](O)[C@H](O)[C@H]1O [BUDDLEJASAPONIN I] | – | – | Toxic | – | –
16 | COc1ccc(/C=C/C(=O)O[C@@H]2[C@@H](OC(C)=O)[C@@H](O)[C@H](O[C@H]3[C@@H]4C=CO[C@@H](O[C@@H]5O[C@H](CO)[C@@H](O)[C@H](O)[C@H]5O)[C@@H]4[C@@]4(CO)O[C@@H]34)O[C@H]2C)cc1 [BUDDLEJOSIDE A4] | inactive | Active | Non-toxic | Dose-dependent effect | –
17 | C[C@@H]1O[C@@H](OC[C@H]2O[C@@H](Oc3cc(O)c4c(=O)cc(-c5ccc(O)cc5)oc4c3)[C@H](O)[C@@H](O)[C@@H]2O)[C@H](O)[C@H](O)[C@H]1O [ISORHOIFOLIN] | inactive | Active | Non-toxic | Dose-dependent effect | inhibition at 30 µM [5]: 22.6%
18 | CO[C@H]1[C@@H]2C=CO[C@@H](O[C@@H]3O[C@H](CO)[C@@H](O)[C@H](O)[C@H]3O)[C@@H]2[C@@]2(CO)O[C@@H]12 [METHYLCATALPOL] | – | Active | Non-toxic | Dose-dependent effect | –
19 | CO[C@H]1[C@@H]2C[C@@H]3OC[C@](O)([C@H]2[C@H](O[C@@H]2O[C@H](CO)[C@@H](O)[C@H](O)[C@H]2O)O3)[C@@H]1O [METHYLSCUTELLOSIDE] | – | – | Non-toxic | Dose-dependent effect | inhibition at 10 µM [6]: 39.1%; inhibition at 30 µM [5]: 42%; inhibition at 50 µM [7]: 79.6%
20 | CO[C@@H]1C=C2[C@@H]3CC(C)(C)CC[C@]3(CO)CC[C@@]2(C)[C@]2(C)CC[C@H]3[C@](C)(CO)[C@@H](O[C@@H]4O[C@H](C)[C@H](O)[C@H](O[C@@H]5O[C@H](CO)[C@@H](O[C@@H]6O[C@@H](C)[C@H](O)[C@@H](O)[C@H]6O)[C@H](O)[C@H]5O)[C@H]4O[C@@H]4O[C@H](CO)[C@@H](O)[C@H](O)[C@H]4O)CC[C@]3(C)[C@@H]12 [MIMENGOSIDE B] | – | – | Toxic | – | –
